Several values for one entry are separate records, joined by “and”; a condition that tells them apart may be missing. Equal entries are not always repeated.
Experiments:
[1] = target: T1, Hemoglobin HbA (Homo sapiens) (UniProt P69905+P68871); experiment: Oxygen pressure in mmHg at which the […] hemoglobin solution (in presence of 10 mM compound) was 50% saturated with oxygen.; format: protein-complex assay
Method in brief: (§1)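 Purified HbA from washed, lysed erythrocytes (DEAE-Sephacel, pH 8.4 Tris elution), exchanged into 50 mM HEPES pH 7.4. Stock Hb 5.4 mM mixed 1:1 with 20 mM compound in HEPES, giving final 2.7 mM Hb and 10 mM compound (about 4:1). Control is Hb mixed with buffer alone. Oxygen dissociation curves recorded on a Hem-O-Scan analyzer. P50 in mmHg at 50% saturation.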

[2] = target: T1, Hemoglobin HbA (Homo sapiens); experiment: Oxygen pressure in mmHg at which the control hemoglobin solution (no compound) was 50% saturated with oxygen.; format: protein-complex assay; method in brief: as §1
[3] = Dose-response study in whole blood at a concentration of 0.5 mM; format: tissue-based
Method in brief: (§2)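 Fresh heparinized whole blood mixed 1:1 with test compound in isosmotic 50 mM HEPES pH 7.4 containing 140 mM NaCl and 10 mM glucose. Hb after addition approximately 1.25 mM. Oxygen dissociation curves recorded on a Hem-O-Scan analyzer. P50 with compound divided by P50 of control.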

[4] = Dose-response study in whole blood at a concentration of 1.0 mM; format: tissue-based; method in brief: as §2
[5] = Dose-response study in whole blood at a concentration of 10.0 mM; format: tissue-based; method in brief: as §2
[6] = Dose-response study in whole blood at a concentration of 2.0 mM; format: tissue-based; method in brief: as §2
[7] = Dose-response study in whole blood at a concentration of 4.0 mM; format: tissue-based; method in brief: as §2

T1 sequence (P68871 2-147 partner limits assumed): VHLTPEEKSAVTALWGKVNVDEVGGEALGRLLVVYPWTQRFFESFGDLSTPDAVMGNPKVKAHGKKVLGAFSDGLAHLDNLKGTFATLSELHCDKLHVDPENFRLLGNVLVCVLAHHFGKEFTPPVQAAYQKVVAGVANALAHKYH
T1 sequence (P69905 2-142 limits assumed): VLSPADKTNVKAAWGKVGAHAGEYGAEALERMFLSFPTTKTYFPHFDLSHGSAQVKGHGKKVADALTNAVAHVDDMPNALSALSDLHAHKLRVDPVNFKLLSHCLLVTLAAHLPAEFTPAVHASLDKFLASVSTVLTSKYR

P50d [1]	P50c [2]	SMILES	P50d/P50c [3]	P50d/P50c [4]	P50d/P50c [5]	P50d/P50c [6]	P50d/P50c [7]
63 mmHg and 54 mmHg	20.5 mmHg and 19 mmHg	CC(C)(Oc1ccc(CC(=O)Nc2ccccc2)cc1)C(=O)O	–	–	–	–	–
52 mmHg [middle of 4 runs]	15.5 mmHg and 19 mmHg and 18.5 mmHg (2×)	CC(C)(Oc1ccc(CC(=O)Nc2ccc(Cl)cc2)cc1)C(=O)O	–	–	–	–	–
34 mmHg and 35 mmHg	18 mmHg	CC(C)(Oc1ccc(CC(=O)Nc2c(Cl)cccc2Cl)cc1)C(=O)O	–	–	–	–	–
44 mmHg and 65 mmHg and 63 mmHg	11.8 mmHg and 18 mmHg (2×)	CC(C)(Oc1ccc(NC(=O)Nc2cc(Cl)cc(Cl)c2)cc1)C(=O)O	0.96	1.15	2.25	1.7	1.84
44 mmHg [middle of 5 runs]	19 mmHg (4×) and 21 mmHg	CC(C)(Oc1ccc(NC(=O)Cc2ccc(Cl)cc2)cc1)C(=O)O	–	–	–	–	–
32 mmHg	18 mmHg	CC(C)(Oc1ccc(CCNC(=O)c2ccccc2)cc1)C(=O)O	–	–	–	–	–
75.5 mmHg and 76.5 mmHg and 78 mmHg	19 mmHg and 19.2 mmHg (2×)	Cc1cc(C)cc(NC(=O)Cc2ccc(OC(C)(C)C(=O)O)cc2)c1	1.07	1.53	3	1.93	2.61
–	19 mmHg (2×) and 11.5 mmHg	CC(C)(Oc1ccc(CNC(=O)c2cc(Cl)c(Cl)c(Cl)c2)cc1)C(=O)O	–	–	–	–	–
65 mmHg	18.2 mmHg and 18 mmHg	CC(C)(Oc1ccc(CC(=O)Nc2ccc(Cl)c(Cl)c2)cc1)C(=O)O	–	–	–	–	–
37 mmHg and 60 mmHg and 63 mmHg	12 mmHg and 19 mmHg (2×)	CC(C)(Oc1ccc(CC(=O)Nc2cc(Cl)c(Cl)c(Cl)c2)cc1)C(=O)O	–	–	–	–	–
38.5 mmHg and 40 mmHg	19 mmHg and 18 mmHg	CC(C)(Oc1ccc(CNC(=O)c2ccc(Cl)c(Cl)c2)cc1)C(=O)O	–	–	–	–	–
35 mmHg	19.5 mmHg	CC(C)(Oc1ccc(NC(=O)Cc2ccccc2)cc1)C(=O)O	–	–	–	–	–
32 mmHg	18 mmHg	CC(C)(Oc1ccc(NC(=O)Nc2ccc(Cl)c(Cl)c2)cc1)C(=O)O	–	–	–	–	–
48.5 mmHg and 47 mmHg and 46 mmHg	19 mmHg	CC(C)(Oc1ccc(CNC(=O)c2cc(Cl)cc(Cl)c2)cc1)C(=O)O	–	–	–	–	–
57 mmHg and 56.5 mmHg and 57.8 mmHg	19.5 mmHg and 19 mmHg (2×)	CC(C)c1ccc(NC(=O)Cc2ccc(OC(C)(C)C(=O)O)cc2)cc1	–	–	–	–	–
44 mmHg [middle of 4 runs]	20 mmHg and 17.5 mmHg (2×) and 18 mmHg	CC(C)(Oc1ccc(CC(=O)Nc2ccc(C(F)(F)F)cc2)cc1)C(=O)O	–	–	–	–	–
37 mmHg	18 mmHg and 19 mmHg	CC(C)(Oc1ccc(CNC(=O)c2cccc(Cl)c2)cc1)C(=O)O	–	–	–	–	–
48 mmHg (2×) and 49 mmHg	19 mmHg (2×) and 18 mmHg	CC(C)(Oc1ccc(CNC(=O)c2ccc(Cl)cc2)cc1)C(=O)O	–	–	–	–	–
35 mmHg and 35.5 mmHg	18 mmHg and 19 mmHg	CC(C)(Oc1ccc(CNC(=O)c2ccccc2)cc1)C(=O)O	–	–	–	–	–
52 mmHg and 44 mmHg	20 mmHg and 17.5 mmHg	CC(C)(Oc1ccc(CC(=O)Nc2ccc(F)cc2)cc1)C(=O)O	–	–	–	–	–
48 mmHg and 35 mmHg and 36 mmHg	18 mmHg and 14 mmHg (2×)	CC(C)(Oc1ccc(NC(=O)Nc2cc(Cl)c(Cl)c(Cl)c2)cc1)C(=O)O	–	–	–	–	–
28 mmHg	19 mmHg	CC(C)(Oc1ccc(CNC(=O)c2ccccc2Cl)cc1)C(=O)O	–	–	–	–	–
40 mmHg and 41 mmHg	15 mmHg	Cc1ccc(NC(=O)Cc2ccc(OC(C)(C)C(=O)O)cc2)cc1	–	–	–	–	–
31 mmHg [middle of 4 runs]	18 mmHg and 17 mmHg (2×) and 18.5 mmHg	CC(C)(Oc1ccc(CCNC(=O)c2ccc(Cl)cc2)cc1)C(=O)O	–	–	–	–	–

SMILES	P50d [1]	P50c [2]	P50d/P50c [3]	P50d/P50c [4]	P50d/P50c [5]	P50d/P50c [6]	P50d/P50c [7]
CC(C)(Oc1ccc(CC(=O)Nc2cc(Cl)cc(Cl)c2)cc1)C(=O)O	47 mmHg [middle of 5 runs]	10.3 mmHg and 11 mmHg (2×) and 19.2 mmHg (2×)	1.09	1.52	2.93	2	2.72

— ChEMBL document CHEMBL1125253, “Allosteric modifiers of hemoglobin. 1. Design, synthesis, testing, and structure-allosteric activity relationship of novel hemoglobin oxygen affinity decreasing agents” (J Med Chem, 1991)
